In ChEMBL document CHEMBL3120138, “Glucocorticoid receptor modulators informed by crystallography lead to a new rationale for receptor selectivity, function, and implications for structure-based design” (J Med Chem, 2014) one finds Ki and IC50 data, which are given here for four molecules.

SMILES strings stand for the structures.

The target of one assay is T1, Glucocorticoid receptor (Homo sapiens, UniProt P04150).
T1 sequence (P04150 whole entry): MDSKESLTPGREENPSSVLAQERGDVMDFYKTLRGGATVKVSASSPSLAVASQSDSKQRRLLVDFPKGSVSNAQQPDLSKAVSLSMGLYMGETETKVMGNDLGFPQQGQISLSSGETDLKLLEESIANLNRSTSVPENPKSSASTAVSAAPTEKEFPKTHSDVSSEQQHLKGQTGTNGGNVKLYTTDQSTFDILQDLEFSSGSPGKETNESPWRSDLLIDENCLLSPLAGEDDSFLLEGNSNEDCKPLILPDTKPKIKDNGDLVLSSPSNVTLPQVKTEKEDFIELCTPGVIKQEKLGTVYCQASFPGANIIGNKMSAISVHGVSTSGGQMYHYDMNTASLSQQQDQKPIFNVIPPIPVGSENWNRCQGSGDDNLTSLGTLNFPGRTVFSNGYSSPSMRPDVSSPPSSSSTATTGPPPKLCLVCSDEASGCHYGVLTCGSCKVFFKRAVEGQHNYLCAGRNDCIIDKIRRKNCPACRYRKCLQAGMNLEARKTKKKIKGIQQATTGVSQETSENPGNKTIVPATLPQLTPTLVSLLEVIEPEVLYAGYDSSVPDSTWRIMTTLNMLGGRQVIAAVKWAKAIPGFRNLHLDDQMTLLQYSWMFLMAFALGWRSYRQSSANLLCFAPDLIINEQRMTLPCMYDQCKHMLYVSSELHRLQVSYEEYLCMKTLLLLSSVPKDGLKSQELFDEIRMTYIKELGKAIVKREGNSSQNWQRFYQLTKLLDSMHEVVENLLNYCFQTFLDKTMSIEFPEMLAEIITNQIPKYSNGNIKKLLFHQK
The assay can be described thus: Displacement of [3H]-dexamethasone from human glucocorticoid receptor expressed in HEK293 cells. The assay is classed as cell-based.

Assay [1] can be described thus: Antiinflammatory activity in human CCD-39SK cells assessed as inhibition of IL-1beta-induced IL-6 production incubated for 60 mins prior to IL-1beta induction measured after 24 hrs. The assay is classed as functional, cell-based. An outline of the steps:
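CCD-39SK fibroblasts (20 000/well) were grown in MEM with 2% charcoal/dextran-treated FBS. Cells were pretreated with compound for 60 min, then stimulated with rhIL-1β (1 ng/mL final) for 24 h at 37 °C. IL-6 in clarified supernatant was measured. […] Ten-point half-log dilutions were used, each in triplicate.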

The target in the next assay is T2, Progesterone receptor (Homo sapiens, UniProt P06401).
T2 sequence (P06401 whole entry): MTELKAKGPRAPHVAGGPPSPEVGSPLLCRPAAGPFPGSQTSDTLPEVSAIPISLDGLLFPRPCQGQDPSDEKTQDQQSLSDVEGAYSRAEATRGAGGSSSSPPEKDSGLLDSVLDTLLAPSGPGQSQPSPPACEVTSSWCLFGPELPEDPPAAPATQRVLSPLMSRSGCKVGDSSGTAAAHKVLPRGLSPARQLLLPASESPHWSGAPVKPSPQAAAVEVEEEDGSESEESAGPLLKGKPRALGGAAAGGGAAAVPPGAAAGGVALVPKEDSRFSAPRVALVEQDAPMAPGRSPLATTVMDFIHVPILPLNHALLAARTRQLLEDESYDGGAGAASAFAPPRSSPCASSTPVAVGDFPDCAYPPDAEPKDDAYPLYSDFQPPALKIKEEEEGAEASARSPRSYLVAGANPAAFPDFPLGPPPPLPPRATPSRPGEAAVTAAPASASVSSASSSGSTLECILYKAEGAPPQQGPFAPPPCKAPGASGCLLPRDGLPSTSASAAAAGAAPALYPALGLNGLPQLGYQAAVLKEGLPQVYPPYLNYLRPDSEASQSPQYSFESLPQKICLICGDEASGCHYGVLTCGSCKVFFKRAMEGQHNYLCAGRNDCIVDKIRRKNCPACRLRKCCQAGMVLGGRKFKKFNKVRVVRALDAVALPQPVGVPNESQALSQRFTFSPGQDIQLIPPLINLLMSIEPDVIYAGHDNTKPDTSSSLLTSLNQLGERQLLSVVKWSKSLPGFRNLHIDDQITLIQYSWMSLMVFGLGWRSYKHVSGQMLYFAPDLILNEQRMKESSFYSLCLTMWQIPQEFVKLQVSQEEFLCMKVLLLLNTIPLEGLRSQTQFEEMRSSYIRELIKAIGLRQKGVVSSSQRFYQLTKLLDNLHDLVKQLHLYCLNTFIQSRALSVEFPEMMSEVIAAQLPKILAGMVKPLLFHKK
Put plainly: Displacement of [3H]-methyltrienolone from human progesterone receptor expressed in HEK293 cells. The assay is classed as cell-based. An outline of the steps: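 Competition binding used lysates of HEK293 cells overexpressing the human receptor. The tracer was ³H-aldosterone for MR and ³H-methyltrienolone for PR. Competitor was tested from 0.01 nM to 10 μM. IC50 was converted to Ki by Cheng–Prusoff. Values are means of at least three experiments, each run in triplicate.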

A further assay deals with T3, Androgen receptor (Homo sapiens, UniProt P10275).
T3 sequence (P10275 whole entry): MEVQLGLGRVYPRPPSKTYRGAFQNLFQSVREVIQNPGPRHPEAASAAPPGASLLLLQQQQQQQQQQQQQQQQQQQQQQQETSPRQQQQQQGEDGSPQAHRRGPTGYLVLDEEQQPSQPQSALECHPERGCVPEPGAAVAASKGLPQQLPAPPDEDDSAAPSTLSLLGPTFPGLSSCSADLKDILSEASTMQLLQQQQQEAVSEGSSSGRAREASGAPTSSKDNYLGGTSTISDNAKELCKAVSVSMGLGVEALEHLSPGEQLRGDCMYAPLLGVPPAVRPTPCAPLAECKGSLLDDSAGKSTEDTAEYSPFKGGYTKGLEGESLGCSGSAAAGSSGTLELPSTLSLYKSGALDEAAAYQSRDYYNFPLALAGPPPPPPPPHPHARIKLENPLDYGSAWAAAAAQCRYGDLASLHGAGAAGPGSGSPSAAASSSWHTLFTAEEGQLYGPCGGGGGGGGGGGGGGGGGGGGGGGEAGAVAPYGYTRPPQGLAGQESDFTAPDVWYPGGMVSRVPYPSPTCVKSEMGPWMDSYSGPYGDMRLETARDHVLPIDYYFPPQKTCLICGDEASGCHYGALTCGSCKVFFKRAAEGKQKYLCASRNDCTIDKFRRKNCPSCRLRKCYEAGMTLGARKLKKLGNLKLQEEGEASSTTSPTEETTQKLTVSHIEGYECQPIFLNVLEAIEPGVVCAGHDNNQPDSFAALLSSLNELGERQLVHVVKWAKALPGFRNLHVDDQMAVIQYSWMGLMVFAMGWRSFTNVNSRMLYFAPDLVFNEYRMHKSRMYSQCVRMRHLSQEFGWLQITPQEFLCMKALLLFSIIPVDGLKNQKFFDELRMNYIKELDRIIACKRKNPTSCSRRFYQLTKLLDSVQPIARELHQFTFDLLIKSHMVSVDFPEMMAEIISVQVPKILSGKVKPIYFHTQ
Put plainly: Displacement of [3H]-methyltrienolone from human androgen receptor expressed in HEK293 cells. The assay is classed as cell-based.

As to `CS(=O)(=O)Nc1cccc(C=C2c3ccccc3CCc3ccccc32)c1`, the values for the inhibitory constant (Ki) at Glucocorticoid receptor, on Progesterone receptor and on Androgen receptor were 0.226 nM, 99 nM and 418 nM, respectively. Besides, in assay [1], the IC50 came out at 75.9 nM.

Regarding `CC/C(=C1/c2ccccc2COc2ccccc21)c1cccc(NS(C)(=O)=O)c1`, the values for the Ki on Glucocorticoid receptor, at Progesterone receptor and at Androgen receptor were 0.146 nM, 15.5 nM and 9.74 nM, respectively. For the same molecule, in assay [1], the IC50 was found to be 4.8 nM.

As for `CC/C(=C1\c2ccccc2OCc2cccc(OC)c21)c1cccc(NS(C)(=O)=O)c1`, the Ki on Glucocorticoid receptor turned out to be 0.268 nM; at Progesterone receptor, 26.8 nM; at Androgen receptor it was 239 nM. Further, the IC50 in assay [1] stood at 4.38 nM.

As to `C/C(=C1/c2ccccc2COc2ccccc21)c1cccc(NS(C)(=O)=O)c1`, the Ki stood at 0.257 nM at Glucocorticoid receptor, 6.17 nM at Progesterone receptor and 5.98 nM on Androgen receptor. In addition, in assay [1], the IC50 is 9.32 nM.
